From PubChem
DENV2 CPE = inhibitors of DENV2 cytopathic effect, primary screen, cell-based, plate reader, single concentration; 1.7% of 350,000 active; CPE inhibition, % at 9.99 µM; DENV2-infected cells, cytopathic effect rescue; in the data active = CPE inhibition above about 20%, passing the limit was not always enough; inconclusive = no clear call, values can overlap the other calls; tested in BHK-21 cells
E-selectin induc = E-selectin induction in HUVECs, primary screen, imaging, HUVEC, immunofluorescence imaging, single point; P16581; AID 686992, 2013; 0.37% of 260,000 active; normalized: neutral wells 0, TNF-alpha wells 100; activation, % at 7.58 µM;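 active = mean E-selectin-positive cell signal at least 10% of the positive control, reached in at least 60% of replicates, without over 20% cell loss; inconclusive = no rule given, readout overlaps actives, possibly toxicity-flagged; inactive = the rest, including those meeting only one limit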
Target sequence (P16581 whole entry, looked up): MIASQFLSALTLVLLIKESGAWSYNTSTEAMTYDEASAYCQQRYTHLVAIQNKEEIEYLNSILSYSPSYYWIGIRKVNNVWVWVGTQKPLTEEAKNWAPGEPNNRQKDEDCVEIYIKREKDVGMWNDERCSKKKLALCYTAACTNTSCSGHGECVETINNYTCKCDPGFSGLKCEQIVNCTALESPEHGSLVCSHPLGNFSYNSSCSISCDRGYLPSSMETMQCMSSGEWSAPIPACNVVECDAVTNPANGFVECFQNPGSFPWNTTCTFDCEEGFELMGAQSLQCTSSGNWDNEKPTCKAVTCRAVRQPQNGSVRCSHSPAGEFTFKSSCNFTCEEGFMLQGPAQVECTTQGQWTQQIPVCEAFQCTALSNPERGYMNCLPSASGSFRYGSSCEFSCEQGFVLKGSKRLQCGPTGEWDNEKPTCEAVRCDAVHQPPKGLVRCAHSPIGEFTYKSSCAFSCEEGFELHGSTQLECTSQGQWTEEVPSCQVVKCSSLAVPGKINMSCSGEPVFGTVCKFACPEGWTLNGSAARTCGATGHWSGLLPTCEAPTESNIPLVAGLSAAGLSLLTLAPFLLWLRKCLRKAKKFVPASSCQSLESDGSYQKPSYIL
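Material: HUVEC primary endothelial cells; Amount: 3,000 cells per well; Dosing: single concentration; Medium: EGM-2 growth medium on 0.1% gelatin-coated wells; Read-out basis: percent E-selectin-positive cells; Signal: immunofluorescence imaging; Control set: TNF-alpha, DMSO.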
SIRT5 inh = SIRT5 desuccinylase inhibitors, primary screen, biochemical, fluorescence imaging, single point, set 5. 1.1% of 330,000 active. NAD-dependent protein deacylase sirtuin-5, mitochondrial (Homo sapiens), Q9NXA8. AID 652115, 2013. Purified SirT5, succinyl-peptide AMC, trypsin-coupled fluorescence. inhibition, % at 15 µM; in the data active = inhibition above about 15%; inconclusive = no clear call, values can overlap the other calls
Large screens that a line does not name were inactive; ! = not active in a repeat. Compounds with a hit are over-represented: about 2.8% of the library has one in this group of screens.

C[C@H]1CN([C@@H](C)CO)C(=O)CCCn2nncc2CO[C@@H]1CN(C)C(=O)CCCN(C)C	SIRT5 inh 22.1
COCC(=O)N1C[C@H]2[C@@H](c3ccccc31)[C@H](CO)N2C(=O)c1ccccc1F	none
CO[C@H]1CN(C)C(=O)c2ccc(NC(=O)C3CC3)cc2OC[C@@H](C)N(Cc2cncnc2)C[C@H]1C	none (no result: DENV2 CPE, SIRT5 inh)
CCN1CCN(C(=O)/C=C/c2ccc(OC)c(OC)c2)CC1	DENV2 CPE 20.1 (no result: E-selectin induc)
Cc1cc(C(=O)Nc2cccc3c2O[C@H](CN(C)Cc2ccccc2)[C@H](C)CN([C@@H](C)CO)C3=O)n(C)n1	none
COc1ccc(CN(C)C[C@H]2Oc3ccc(NS(=O)(=O)c4ccc(Cl)cc4)cc3CC(=O)N([C@@H](C)CO)C[C@@H]2C)cc1	DENV2 CPE 25, SIRT5 inh 27
COC(=O)C[C@H]1CC[C@H]2[C@@H](COc3ccc(NC(=O)Nc4ccccc4C)cc3C(=O)N2C)O1	none
CC(C)NC(=O)Nc1ccc2c(c1)C(=O)N([C@H](C)CO)C[C@@H](C)[C@H](CN(C)C(=O)c1ccncc1)OCCCC[C@H](C)O2	none
CC(C)(C)c1[nH]nc2c1C(c1ccco1)C(C#N)=C(N)O2 (stereo not drawn)	none (no result: E-selectin induc)
COc1ccc(NC(=O)Nc2ccc3c(c2)[C@H]2C[C@H](CC(=O)N4CCc5ccccc5C4)O[C@H](CO)[C@H]2O3)cc1	none
CCCCCC(=O)N/N=C/c1ccc([N+](=O)[O-])o1	none (no result: E-selectin induc)
CCn1c(SCC(=O)Nc2ccc(OC)cc2)nc2nc3c(cc2c1=O)COC(C)(C)C3	none (no result: SIRT5 inh)
CNC(=O)C[C@H]1CC[C@H]2[C@@H](COc3ccc(NC(=O)Nc4ccc(C)cc4)cc3C(=O)N2C)O1	none
COc1ccc(NC(=O)Nc2ccc3c(c2)CC(=O)N([C@@H](C)CO)C[C@@H](C)[C@H](CN(C)C)O3)cc1	none
CCC(=O)N1CC2(C1)[C@H](c1ccccc1)[C@H](CO)N2CC1CCOCC1	DENV2 CPE 70
COc1ccc(CCNS(=O)(=O)c2cc3c4c(c2)CCN4C(=O)CC3)cc1OC	none
CN1c2ccc(Br)cc2[C@@H]2[C@@H](CCN2S(=O)(=O)c2ccccc2F)[C@H]1CO	none
O=C(C[C@@H]1CC[C@@H]2[C@H](COC[C@@H](O)CN2C(=O)c2cnccn2)O1)N1CCN(c2ccccc2)CC1	none (no result: SIRT5 inh)
CCC(=O)Nc1ccc2c(c1)C(=O)N(C)C[C@@H](OC)[C@H](C)CN(C(=O)COC)[C@H](C)CO2	none (no result: SIRT5 inh)
C[C@@H]1CN([C@H](C)CO)C(=O)Cc2cc(NC(=O)NC3CCCCC3)ccc2O[C@H]1CN(C)Cc1ccc(C(F)(F)F)cc1	none
CO[C@@H]1CC[C@@H]2CCOc3c(C#N)cccc3C(=O)N(C)C[C@@H](OC)[C@@H](C)C(=O)N(C)C[C@@H]1O2	SIRT5 inh 34.9
O=C(Nc1ccc(C(F)(F)F)cc1)N1C[C@@H]2N[C@H](C1)C2c1ccc(/C=C/c2ccccc2)cc1 (stereo partly drawn)	none
CCC(=O)N[C@H]1CC[C@@H](CC(=O)NCC2CCCCC2)O[C@@H]1CO	none
COC(=O)[C@]1(Sc2ccc(OC)cc2)CC(=O)N[C@@H]1c1ccccc1	DENV2 CPE 72.3
O=C(Nc1ccccc1)N1CCCCN2[C@@H](CO)[C@@H](c3ccc(Br)cc3)[C@@H]2C1	DENV2 CPE 33
O=S(=O)(c1ccccc1)N1C[C@@H]2N[C@H](C1)C2c1ccc(/C=C/c2ccccc2)cc1 (stereo partly drawn)	none
C[C@H](CO)N1C[C@H](C)[C@@H](CN(C)C(=O)C2CC2)Oc2cc(C#CCN(C)C)ccc2S1(=O)=O	none (no result: DENV2 CPE, SIRT5 inh)
C[C@@H]1CN([C@H](C)CO)C(=O)c2cc(/C=C/c3ccccc3)cnc2O[C@H]1CN(C)C(=O)c1cnccn1	none
O=C(Nc1ccccc1)N1CCCCN2[C@H](CO)[C@H](c3ccc(C#CC4CC4)cc3)[C@H]2C1	DENV2 CPE 34
O=C(CCN1CCCCC1)NCC[C@@H]1CC[C@H](NC(=O)C2CCC2)[C@@H](CO)O1	DENV2 CPE 46
CCCCOc1ccc(/C=C/C(=O)OCC(=O)c2c(N)n(C)c(=O)n(C)c2=O)cc1OCC	none (no result: E-selectin induc)
COCC(=O)N1C[C@@H]2[C@H](c3ccccc31)[C@@H](CO)N2C(=O)Nc1ccccc1Cl	none
C[C@H](CO)N1C[C@H](C)[C@@H](CN(C)S(=O)(=O)c2cccs2)OCCCC[C@H](C)Oc2ccc(NC(=O)CCCN(C)C)cc2C1=O	none
C[C@H]1CN([C@@H](C)CO)C(=O)Cc2cc(NS(C)(=O)=O)ccc2O[C@@H]1CN(C)S(=O)(=O)c1ccc(F)cc1	none (no result: SIRT5 inh)
COc1ccc2c3c([nH]c2c1)[C@@H](CO)N(Cc1ccccn1)CC31CN(C(=O)c2ccccn2)C1	E-selectin induc inconclusive (no result: SIRT5 inh)
Cn1c(SCc2ccc(C#N)cc2)nnc1-c1ccccc1	SIRT5 inh 21 (no result: DENV2 CPE, E-selectin induc)
C[C@H](CO)N1C[C@H](C)[C@H](CN(C)S(=O)(=O)c2ccc(F)cc2)Oc2cc(C3=CCCC3)ccc2S1(=O)=O	none
CCCNC(=O)N1[C@H](CO)[C@@H]2c3ccccc3N(C(=O)c3ccc(F)cc3)C[C@@H]21	none
COc1cccc(NC(=O)N2CC(=O)N3[C@H](CO)[C@@H](c4ccc(C#CCC5CCCC5)cc4)[C@@H]3C2)c1	SIRT5 inh 24
Cc1ccc(S(=O)(=O)Nc2ccc3c(c2)C(=O)N([C@H](C)CO)C[C@@H](C)[C@H](CN(C)Cc2ccc(Cl)c(Cl)c2)OCCCC[C@H](C)O3)cc1	SIRT5 inh 18.6 (no result: E-selectin induc)
COc1cccc(-c2ccc([C@@H]3[C@@H](CO)N4C(=O)CN(C(=O)CN5CCOCC5)C[C@H]34)cc2)c1	none
CC(C)NC(=O)N(C)C[C@@H]1OCc2cnnn2CCCC(=O)N([C@H](C)CO)C[C@@H]1C	none
CCCNC(=O)Nc1ccc2c(c1)OC[C@@H](C)N(Cc1ccc(-c3ccccn3)cc1)C[C@@H](C)[C@H](OC)CN(C)C2=O	none (no result: SIRT5 inh)
C[C@H](CO)N1C[C@H](C)[C@H](CN(C)C(=O)Nc2ccccc2F)Oc2cc(-c3ccc(F)cc3)ccc2S1(=O)=O	DENV2 CPE 26
COc1ccc(C(=O)N2c3ccccc3C=CC2C#N)cc1 (stereo not drawn)	DENV2 CPE inconclusive, E-selectin induc 91
O=C(N[C@H]1CC[C@@H](CCNS(=O)(=O)c2ccc(F)cc2)O[C@H]1CO)C1CCOCC1	DENV2 CPE 38
CCOc1ccc(Cl)cc1CNCCCSc1nc(C)cc(C)n1	SIRT5 inh 20 (no result: E-selectin induc)
C[C@@H]1CCCCO[C@@H](CN(C)C(=O)Cc2ccccc2)[C@H](C)CN([C@H](C)CO)C(=O)c2cc(NS(=O)(=O)c3ccc(Cl)cc3)ccc2O1	DENV2 CPE 85
CO[C@H](CN(C)C(=O)c1ccccc1F)[C@@H](C)CN([C@@H](C)CO)S(=O)(=O)c1ccccc1	none (no result: SIRT5 inh)
C[C@H](O)C#Cc1cnc2c(c1)C(=O)N([C@H](C)CO)C[C@@H](C)[C@H](CN(C)C(=O)c1ccccc1F)O2	none (no result: E-selectin induc)
CNC[C@@H]1OCCCC[C@H](C)Oc2ccc(NS(C)(=O)=O)cc2C(=O)N([C@@H](C)CO)C[C@@H]1C	DENV2 CPE 131.5
CC(=O)N1[C@H](CO)[C@@H](c2ccc(C3=CCCCC3)cc2)[C@@H]1CNC(=O)CN(C)C	DENV2 CPE 22
COc1cc(=O)[nH]c(SC(C)C(=O)Nc2nc3c(s2)CCCC3)n1 (stereo not drawn)	none (no result: E-selectin induc)
O=C(NCC1CC1)[C@H]1[C@H](CO)[C@H]2Cn3c(ccc(-c4ccccc4)c3=O)[C@H]2N1Cc1cocn1	none
Cc1ccc(N2C(=O)c3ccccc3C2(O)c2ccccc2)cc1 (stereo not drawn)	none (no result: E-selectin induc, SIRT5 inh)
COc1ccc(C(=O)N2CCN(C3CCCCC3)CC2)cc1OC	DENV2 CPE 31 (no result: E-selectin induc)
CCCN1C[C@H](C)[C@H](OC)CN(C)C(=O)c2cc(NC(=O)c3ccno3)ccc2OC[C@H]1C	none
C[C@@H]1CN([C@H](C)CO)S(=O)(=O)c2ccc(-c3ccc(F)cc3)cc2O[C@H]1CN(C)C(=O)Nc1ccccc1F	none
COc1ccc(S(=O)(=O)Nc2cc3c4c(c2)CCN4C(=O)CC3)cc1	DENV2 CPE 60 (no result: E-selectin induc)
